Bioassay records from PubChem.
Tb MetRS inh – T. brucei MetRS inhibitors, primary screen, biochemical, luminescence; actives 0.4% (n = 360,000); AID 624268, 2012; purified T. brucei MetRS, ATP depletion, Kinase-Glo luminescence; inhibition, % at 11.9 µM;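 active = inhibition above a per-plate cutoff of the control wells' mean inhibition plus 3 SD, cut at about 5.5% in these data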;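 note: 0% = DMSO wells median and 100% = median of wells with control inhibitor compound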
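Test system – parasite MetRS enzyme · Reagent – substrates ATP, L-methionine and bulk Escherichia coli tRNA · Doses – 11.9 µM compound single dose, 0.9% DMSO · Times – 15 min enzyme-compound preincubation, 2 h reaction, 10 min detection, 25 °C · Signal – Kinase-Glo luminescence, ATP depletion format · Controls – DMSO-only wells as low control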
AHR act – AHR activators, primary screen, cell-based, luminescence, luciferase reporter, human | actives 2.5% (n = 320,000) | activation, % at 5 µM | Aryl hydrocarbon receptor (Homo sapiens), P35869 | AHR-responsive luciferase reporter cells; in the data active = activation above about 47%;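 note: 0% = vehicle wells and 100% = reference agonist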
Target sequence (P35869 whole entry, looked up): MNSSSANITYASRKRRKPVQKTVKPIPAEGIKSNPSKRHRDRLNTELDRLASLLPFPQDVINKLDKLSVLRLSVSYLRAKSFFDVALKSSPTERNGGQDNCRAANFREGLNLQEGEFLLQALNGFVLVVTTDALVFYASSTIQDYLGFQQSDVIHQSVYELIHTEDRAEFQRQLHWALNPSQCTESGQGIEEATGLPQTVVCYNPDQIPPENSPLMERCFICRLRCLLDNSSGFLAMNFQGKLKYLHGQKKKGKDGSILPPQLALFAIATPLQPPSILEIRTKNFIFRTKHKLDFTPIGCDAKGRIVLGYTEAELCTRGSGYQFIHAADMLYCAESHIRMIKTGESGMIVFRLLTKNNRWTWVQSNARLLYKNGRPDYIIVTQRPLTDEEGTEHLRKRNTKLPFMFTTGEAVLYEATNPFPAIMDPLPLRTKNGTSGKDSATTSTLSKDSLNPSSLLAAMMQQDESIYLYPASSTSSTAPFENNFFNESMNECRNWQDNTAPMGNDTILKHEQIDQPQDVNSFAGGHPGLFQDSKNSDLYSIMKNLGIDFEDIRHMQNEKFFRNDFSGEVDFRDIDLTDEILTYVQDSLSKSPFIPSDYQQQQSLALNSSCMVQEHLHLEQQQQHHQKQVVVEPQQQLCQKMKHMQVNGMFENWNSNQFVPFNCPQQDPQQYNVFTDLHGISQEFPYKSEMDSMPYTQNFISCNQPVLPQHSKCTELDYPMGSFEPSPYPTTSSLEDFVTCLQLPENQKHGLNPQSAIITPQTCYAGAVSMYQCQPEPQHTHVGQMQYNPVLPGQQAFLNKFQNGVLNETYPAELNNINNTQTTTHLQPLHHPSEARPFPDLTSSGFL
Efflux pump inh – inhibitors of Candida efflux pumps in yeast, primary screen, S. cerevisiae, Nile Red, multiplex; S. cerevisiae Candida pump triplex; inhibition, % at 10 µM; actives 0.44% (n = 330,000);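 active = plate passing quality check with inhibition over a set limit, or well fluorescence over plate mean plus 4 SD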;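 note: Nile Red retained in pooled yeast measured as flow cytometry median fluorescence; 0% = buffer negative control and 100% = Enniatin B positive control; higher means more Nile Red kept so more efflux inhibition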
SMARCA2 activ – SMARCA2 (BRM) function activators, primary screen, cell-based, luminescence, high throughput; MG213 cells, MMTV-luciferase reporter, dexamethasone, overnight; activation, % at 9.1 µM; actives 1% (n = 370,000); AID 652017, 2013; in the data active = activation above about 7.8%;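 note: 0% = vehicle wells and 100% = reference activator wells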
TAG inh – inhibitors of triacylglycerol accumulation, primary screen, cell-based, uHTS, fluorescence, H9c2; actives 0.66% (n = 230,000); inhibition, % at 12.5 µM; H9c2 cells, Nile Red lipid (TAG) fluorescence; cells loaded with 200 µM oleic acid;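 active = pattern-corrected inhibition of lipid staining of at least 50% with the nuclear-stain viability signal not falling by more than 50%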;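 note: 0% = DMSO wells and 100% = triacsin C control wells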
SMARCA2 conf – SMARCA2 (BRM) function activators, confirmation, cell-based, luminescence, triplicate; shares compounds with SMARCA2 activ; MG213 cells, MMTV-luciferase with dexamethasone, overnight; MG213 cells expressing E1A, Rb sequestered; DMSO wells 0%, reference activator 100%; activation, % at 9.1 µM; actives 30% (n = 3,500); AID 652260, 2013;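 active = activation above its plate's cutoff, the mean activation of tested wells plus 3 SD, cut at about 7.9% in these data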
GAL4-VP16 Luc – GAL4-VP16 luciferase reporter activation, counter-screen for SMARCA2 (BRM) activator project, cell-based, pG5luc, luminescence, high throughput; shares compounds with SMARCA2 activ; HEK293 GAL4-VP16 pG5luc reporter; scaled: DMSO wells 0%, SAHA wells 100%; activation, % at 9.1 µM; actives 41% (n = 3,500);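 active = activation above the solvent-only control well mean plus 3 SD, averaged across control plates, cut at about 5.2% in these data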
Numbers without * were called inactive; . = no result given. Only some compounds are listed: those with a hit (about 4.1% of all), similar ones and a draw of the others.

SMILES	Tb MetRS inh	AHR act	Efflux pump inh	SMARCA2 activ	TAG inh	SMARCA2 conf	GAL4-VP16 Luc
Cc1cccc(NC(=O)c2ccco2)c1C	-1	-2	0	2	.	.	.
N#C/C(=C(/O)C(Cl)c1ccccc1)c1nc2ccccc2s1 (stereo not drawn)	0	-5	0	6	.	.	.
Cc1cccc(C(=O)N[C@H](C(=O)Nc2nc3ccccc3[nH]2)C(C)C)c1	3	18	0	-2	45	.	.
O=S(=O)(NCc1cn(Cc2ccccc2)nn1)c1ccccc1Br	.	.	.	-4	.	.	.
COC(=O)[C@@H](N[C@H](/C=C/c1ccccc1)[C@@H](O)Cc1ccccc1)C(C)C	.	.	.	1	.	.	.
O=C(CCSCc1ccccc1)Nc1ccc2c(c1)OCCO2	0	5	0	1	9	.	.
Cc1nc(OCC(C)C)c2sc3nc4c(cc3c2n1)COC(C)(C)C4	0	2	0	8	-10	.	.
CCN1C(=O)C(CC(=O)Nc2ccc(OC)cc2)N(CCCN2CCN(c3ccc(OC)cc3)CC2)C1=S (stereo not drawn)	-1	5	1	1	2	.	.
COc1ccccc1C(=O)Nc1ccc2c(c1)OCCO2	-2	1	0	8.1*	.	7	11*
O=C(Cn1nc(-c2ccccc2)ccc1=O)NCCc1ccccc1F	.	.	.	-5	.	.	.
Cc1ccc(N2Cc3ccccc3C2=O)cc1	-2	3	0	10*	14	3	5
CC(=O)Nc1sc(NC(=O)c2ccc([N+](=O)[O-])cc2)nc1-c1cccs1	-1	3	0	9.4*	10	-5	0
COc1cccc(C(=O)NCCC2=CCCCC2)c1	-1	14	0	12*	-23	8	18*
CCCN(CC1CC1)C(=O)c1ccc(CNC(=O)c2cccc(Br)c2)cc1	.	.	.	-6	.	.	.
COC(=O)c1ccc(C(=O)OC)c(NC(=S)N2CCN(c3ccccc3)CC2)c1	-2	-1	0	-2	.	.	.
COc1nc(C)nc2c1sc1nc3c(cc12)COC(C)(C)C3	0	1	0	10*	.	4	13*
COc1ccccc1NC(=O)C(=O)/C=C(\O)c1ccccc1	0	10	0	10*	3	-1	0
CS(=O)(=O)N1N=C(c2ccccc2)CC1c1ccc2c(c1)OCO2 (stereo not drawn)	0	18	0	3	.	.	.
Cc1cc(N2CCNC[C@H]2C)ccc1N1CCN(Cc2ccccc2)[C@@H](C)C1	.	.	.	-2	.	.	.
CC1(C)Cc2c(sc(NC(=O)c3ccc4ncsc4c3)c2C(N)=O)C(C)(C)N1	0	16	0	8.5*	5	13*	8.0*
O=C(c1[nH]ncc1-c1cccc(Br)c1)C1CO1 (stereo not drawn)	0	-1	0	11*	11	12*	0
CC1CCCCN1C(=O)c1cc(-c2ccc3c(c2)OCO3)on1 (stereo not drawn)	-1	42	0	9.2*	.	6	12*
COc1ccc(OC)c(S(=O)(=O)N2CCCCC2C(=O)N2CCN(Cc3ccc(F)cc3)CC2)c1 (stereo not drawn)	.	.	.	-2	.	.	.
CN(C)c1ccc(C(=O)OCC(=O)NCCC2=CCCCC2)cc1	-1	-1	0	0	-6	.	.
O=C1c2ccccc2CN2C(=O)c3ccccc3CN12	0	0	0	4	20	.	.
SMILES	Tb MetRS inh	AHR act	Efflux pump inh	SMARCA2 activ	TAG inh	SMARCA2 conf	GAL4-VP16 Luc
CC1CCCCN1C(=O)c1cc(-c2ccc(Cl)c(Cl)c2)on1 (stereo not drawn)	0	-5	0	2	.	.	.
CCCCCn1nnnc1C1(C)CCSCC(=O)N1Cc1ccco1 (stereo not drawn)	.	.	.	8.4*	.	-1	-1
Cn1nc(/C=C/c2ccccc2)ccc1=O	0	-1	0	8.9*	0	3	5
Cc1ccccc1Oc1cc(-n2ncc(Cl)c(Cl)c2=O)ncn1	0	32	0	11*	.	-15	2
Cc1ccsc1C(=O)OCC(=O)NCCC1=CCCCC1	0	-3	0	8.4*	.	9.7*	5
CCc1ccccc1NC(=O)C1CCCN1S(=O)(=O)c1ccc2c(c1)n(C)c(=O)c(=O)n2C (stereo not drawn)	0	-2	0	8.0*	.	-2	0
C[C@@H]1CCN(C2CC2)S(=O)(=O)c2c(cccc2N2CC[C@@H](O)C2)O1	.	.	.	-1	.	.	.
COc1ccc(Nc2nc(N)nc(CSc3nc(C)cc(C)n3)n2)cc1	-1	28	0	3	7	.	.
C#CCN1C(=O)[C@]2(OCCC=C[C@H]2C)c2ccccc21	.	.	.	0	.	.	.
O=C(CCN1C(=O)COc2ccccc21)NCCN1CCN(c2ccccc2F)CC1	0	-3	0	8.7*	.	-1	2
O=C(Cc1ccccc1F)Nc1ccc2c(c1)CCC2	0	13	0	12*	.	4	6.6*
CCOC(=O)CN1C(=O)S/C(=C\c2ccc(-c3ccc(C(=O)O)c(Cl)c3)o2)C1=O	-1	1	0	-2	-7	.	.
Cc1cccc(NC(=O)CCS(=O)(=O)c2ccccc2)c1C	.	.	.	-1	.	.	.
CCCC[C@H]1C2CC(OC(=O)Nc3ccccc3C)C(C2)[C@H]2CCCCN21 (stereo partly drawn)	.	.	.	-3	.	.	.
COc1ccc(C(Nc2cc(C)ccn2)c2ccc3ccc(C)nc3c2O)cc1 (stereo not drawn)	-1	1	0	10*	2	-4	0
O=C(NCc1nnc2c(C(F)(F)F)cc(Cl)cn12)c1cccnc1	0	14	0	9.5*	.	-4	2
O=C1CSc2ccc(C(=O)NCCC3=CCCCC3)cc2N1	0	7	0	9.8*	.	1	6.8*
COC(=O)CCN(Cc1cccc(OC)c1OC)S(=O)(=O)c1ccccc1Br	.	.	.	1	.	.	.
